ChEMBL document CHEMBL3044785, “Isolation and identification of antifungal and antialgal alkaloids from Haplophyllum sieversii” (J Agric Food Chem, 2005)
Calls of active or inactive are those of the source. The calls are words filed in the database; no cut-off is given here.

Columns and labels:
[1] = test system: Selenastrum capricornutum; assay: Antialgal activity against Selenastrum capricornutum assessed as inhibition measured for 96 hr; assay type: functional, organism-based
How it was run: (§1)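 Cyanobacteria (O. perornata, O. agardhii, Pseudanabaena LW397) and the green alga S. capricornutum were each maintained in continuous steady-state culture. Compound in dichloromethane was dried in quartz 96-well plates, then 200 µL culture was added. Final concentrations were 0.1, 1.0, 10.0 and 100.0 µM, in triplicate, and experiments were repeated. Plates were held at 29 °C under continuous light, and A650 was read every 24 h for 4 days. LOEC, LCIC and 96-h IC50 were taken from mean absorbance graphs.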

[2] = test system: Colletotrichum gloeosporioides; assay: Antifungal activity against Colletotrichum gloeosporioides assessed as growth inhibition at 50 to 150 uM measured up to 72 hr by 96-well microtiter assay; assay type: functional, organism-based
How it was run: (§2)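 Filamentous-fungus broth microdilution in 96 wells, adapted from NCCLS M27A, with benomyl, azoxystrobin and captan as standards. Conidia came from 7–10-day PDA cultures, were filtered and set to 1.0 × 10^6 conidia/mL by A625 standard curve. Compounds were tested at 50.0, 100.0 and 150.0 µM. Growth was read as A620 at 0, 24, 48 and 72 h, plus 120 h for Phomopsis species. Percent inhibition was pooled from two experiments.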

[3] = test system: Selenastrum capricornutum; assay: Antialgal activity against Selenastrum capricornutum assessed as lowest complete inhibition concentration measured for 4 days; assay type: functional; how it was run: as §1
Pseudanabaena sp. [4] = assay: Antialgal activity against Pseudanabaena sp. LW397 assessed as lowest observed effect concentration measured for 4 days; assay type: functional; how it was run: as §1
Pseudanabaena sp. [5] = assay: Antialgal activity against Pseudanabaena sp. LW397 assessed as lowest complete inhibition concentration measured for 4 days; assay type: functional; how it was run: as §1
Botrytis cinerea = assay: Antifungal activity against Botryotinia fuckeliana assessed as growth inhibition at 50 to 150 uM measured up to 72 hr by 96-well microtiter assay; assay type: functional, organism-based; how it was run: as §2
Planktothrix agardhii [6] = assay: Antialgal activity against Planktothrix agardhii assessed as lowest observed effect concentration measured for 4 days; assay type: functional; how it was run: as §1
Colletotrichum fragariae = assay: Antifungal activity against Colletotrichum fragariae assessed as growth inhibition at 50 to 150 uM measured up to 72 hr by 96-well microtiter assay; assay type: functional, organism-based; how it was run: as §2
Pseudanabaena sp. [7] = assay: Antialgal activity against Pseudanabaena sp. LW397 assessed as inhibition measured for 96 hr; assay type: functional, organism-based; conditions: LW397, 96 h; how it was run: as §1
Planktothrix perornata [8] = assay: Antialgal activity against Oscillatoria perornata assessed as lowest complete inhibition concentration measured for 4 daysos; assay type: functional; how it was run: as §1
Fusarium oxysporum = assay: Antifungal activity against Fusarium oxysporum assessed as growth inhibition at 50 to 150 uM measured up to 72 hr by 96-well microtiter assay; assay type: functional, organism-based; how it was run: as §2
Phomopsis obscurans [9] = assay: Antifungal activity against Phomopsis obscurans assessed as growth inhibition at 50 uM measured at 120 hr by 96-well microtiter assay; assay type: functional; conditions: Paraphomopsis obscurans; how it was run: as §2
Colletotrichum acutatum = assay: Antifungal activity against Colletotrichum acutatum assessed as growth inhibition at 50 to 150 uM measured up to 72 hr by 96-well microtiter assay; assay type: functional, organism-based; how it was run: as §2
Planktothrix perornata [10] = assay: Antialgal activity against Oscillatoria perornata assessed as inhibition measured for 96 hr; assay type: functional, organism-based; how it was run: as §1
Planktothrix agardhii [11] = assay: Antialgal activity against Planktothrix agardhii assessed as lowest complete inhibition concentration measured for 4 days; assay type: functional; how it was run: as §1
[12] = test system: Selenastrum capricornutum; assay: Antialgal activity against Selenastrum capricornutum assessed as lowest observed effect concentration measured for 4 days; assay type: functional; how it was run: as §1
Planktothrix perornata [13] = assay: Antialgal activity against Oscillatoria perornata assessed as lowest observed effect concentration measured for 4 days; assay type: functional; how it was run: as §1
Diaporthe ampelina = assay: Antifungal activity against Diaporthe ampelina assessed as growth inhibition at 50 to 150 uM measured up to 120 hr by 96-well microtiter assay; assay type: functional, organism-based; how it was run: as §2
Phomopsis obscurans [14] = assay: Antifungal activity against Phomopsis obscurans assessed as growth inhibition at 50 to 150 uM measured up to 120 hr by 96-well microtiter assay; assay type: functional, organism-based; conditions: Paraphomopsis obscurans; how it was run: as §2
Phomopsis obscurans [15] = assay: Antifungal activity against Phomopsis obscurans assessed as growth inhibition at 50 uM measured at 120 hr by 96-well microtiter assay; conditions: Paraphomopsis obscurans
[16] = test system: Colletotrichum gloeosporioides; assay: Antifungal activity against Colletotrichum gloeosporioides assessed as growth inhibition at 150 µM measured at 48 hr by 96-well microtiter assay
[17] = test system: Colletotrichum gloeosporioides; assay: Antifungal activity against Colletotrichum gloeosporioides assessed as growth inhibition at 150 µM measured at 72 hr by 96-well microtiter assay

Row | SMILES | IC50 [1] | growth inhibition (GI) [2] | Activity [3] | Activity (Pseudanabaena sp. [4]) | Activity (Pseudanabaena sp. [5]) | Activity (Planktothrix agardhii [6]) | growth inhibition (GI) (Colletotrichum fragariae) | Activity (Planktothrix perornata [8]) | growth inhibition (GI) (Fusarium oxysporum) | inhibition at 50 µM (Phomopsis obscurans [9]) | growth inhibition (GI) (Colletotrichum acutatum) | IC50 (Planktothrix perornata [10]) | Activity (Planktothrix agardhii [11]) | Activity [12] | Activity (Planktothrix perornata [13]) | growth inhibition (GI) (Diaporthe ampelina) | growth inhibition (GI) (Phomopsis obscurans [14]) | inhibition at 50 µM (Phomopsis obscurans [15]) | further results
1 | COc1ccc2[nH]c(=O)c3c(c2c1)OC(C)(C)C=C3 [HAPLAMINE] | 15.9 µM | Active | 100 µM | 1 µM | 100 µM | >100 µM | Active | 10 µM | Active | > 80% | Active | 1.8 µM | >100 µM | 10 µM | 1 µM | Active | Active | > 80% | growth inhibition (GI) (Botrytis cinerea): Active; IC50 (Pseudanabaena sp. [7]): 2 µM
2 | CC1(C)C=Cc2c(O)nc3ccccc3c2O1 [FLINDERSINE] | 17.8 µM | Active | 100 µM | >100 µM | >100 µM | >100 µM | Active | 100 µM | Active | > 80% | Active | 15.9 µM | >100 µM | 10 µM | 10 µM | Active | Active | > 80% | inhibition (INH) [16]: >65%; inhibition (INH) [17]: <40%
3 | COc1ccc([C@H]2OC[C@H]3[C@@H]2CO[C@@H]3c2ccc(OC)c(OC)c2)cc1OC [(+)-EUDESMIN] |  | Active | >100 µM | 100 µM | 100 µM | >100 µM | Active | >100 µM | Active | > 80% | Active |  | >100 µM | 100 µM | 10 µM | Active | Active | > 80% | 
4 | COc1c2ccoc2nc2c(OC)c(OCC3OC3(C)C)ccc12 (centres undefined) [ANHYDROEVOXINE] |  | Active |  |  |  |  | Active |  | Active | > 80% | Active |  |  |  |  | Active | Active | > 80% | 
